Assay results from ChEMBL document CHEMBL4190232, “Isoflavones and Rotenoids from the Leaves of Millettia oblata ssp. teitensis” (J Nat Prod, 2017).
Activity calls are given as the source filed them. No cut-off for these calls is given here.

Assays:
Mus musculus = species on record: Mus musculus; assay: Inhibition of cap/HCV-mediated translation in mouse Krebs2 cell free extract expressing FF/HCV/IRES-Ren mRNA reporter transcript assessed as reduction in luciferase production at 20 uM after 60 mins; type: functional
In short: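 Compound stocks were 10 mM in DMSO, diluted to 200 μM in water, and tested at a final 20 μM in Krebs-2 translation extracts. The extracts were programmed with bicistronic Firefly–HCV IRES–Renilla luciferase mRNA. Reactions ran for 60 min at 30 °C, after which luciferase activities were measured.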

[1] = Cytotoxicity against mouse C26 cells assessed as reduction in cell viability by MTT assay; type: functional, cell-based
HepG2 = assay: Cytotoxicity against human HepG2 cells assessed as reduction in cell viability by MTT assay; type: functional, cell-based
[2] = tested on: Lewis lung carcinoma cell line; assay: Cytotoxicity against mouse LL/2 cells assessed as reduction in cell viability by MTT assay; type: functional, cell-based
B16 = assay: Cytotoxicity against mouse B16 cells assessed as reduction in cell viability by MTT assay; type: functional, cell-based
MDA-MB-231 = assay: Cytotoxicity against human MDA-MB-231 cells assessed as reduction in cell viability after 72 hrs by alamarBlue assay; type: functional, cell-based; conditions: MDA-MB-231, 72 h
In short: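 MDA-MB-231 cells grown in DMEM with 10% FBS, 2 mM L-glutamine, penicillin/streptomycin, 37 °C, 5% CO2. Seeded at 10⁴ cells/well, preincubated 24 h, then compound or DMSO vehicle (0.1% or 1.0% v/v) for 72 h. Viability by Alamar Blue, absorbance at 570 nm (600 nm reference), as % of vehicle control; six replicates, at least six independent experiments.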

COc1ccc2c(c1)O[C@@H]1COc3cc(OC)c(OC)cc3[C@]1(O)C2=O
inhibition (Mus musculus): inactive

COc1cc2c(cc1OC)[C@]1(O)C(=O)c3ccc4c(c3O[C@@H]1CO2)C=CC(C)(C)O4 [TEPHROSIN]
IC50 [1]: 1.35 to 9.85 µM
IC50 (HepG2): 1.35 to 9.85 µM
IC50 [2]: 1.35 to 9.85 µM
IC50 (B16): 1.35 to 9.85 µM
inhibition (Mus musculus): inactive

COc1ccc2c(c1)O[C@@H]1COc3cc4c(cc3[C@]1(O)C2=O)OCO4
inhibition (Mus musculus): inactive

CC(C)=CCOc1ccc2c(=O)c(-c3ccc4c(c3)OCO4)coc2c1
IC50 (MDA-MB-231): 154 µM
inhibition (Mus musculus): inactive

COc1cc2c(cc1-c1coc3cc(O)ccc3c1=O)OCO2
inhibition (Mus musculus): inactive

COc1cc2c(cc1-c1coc3c(CC=C(C)C)c(OC)c(OC)cc3c1=O)OCO2
IC50 (MDA-MB-231): > 235 µM
inhibition (Mus musculus): inactive

COc1ccc2c(c1)O[C@@H]1COc3cc(OC)c(OC)cc3[C@@H]1C2=O
inhibition (Mus musculus): inactive

COc1ccc(-c2coc3cc(OCC=C(C)C)ccc3c2=O)cc1
IC50 (MDA-MB-231): 33.3 µM
inhibition (Mus musculus): inactive

COc1ccc2c(c1)O[C@@H]1COc3c(cc(OC)c4c3OCO4)[C@]1(O)C2=O
inhibition (Mus musculus): inactive

COc1ccc2c(=O)c(-c3cc(OC)c4c(c3OC)OCO4)coc2c1
IC50 (MDA-MB-231): 168 µM
inhibition (Mus musculus): inactive

COc1ccc2c(c1)O[C@@H]1COc3cc4c(cc3[C@@H]1C2=O)OCO4
IC50 (MDA-MB-231): 93.8 µM
inhibition (Mus musculus): inactive

COc1cc2c(cc1OC)-c1c(oc3c4c(ccc3c1=O)OC(C)(C)C=C4)CO2 [DEHYDRODEGUELIN]
IC50 [1]: 0.56 to 16 µM
IC50 (HepG2): 0.56 to 16 µM
IC50 [2]: 0.56 to 16 µM
IC50 (B16): 0.56 to 16 µM
inhibition (Mus musculus): inactive

COc1cc2occ(-c3cc4c(cc3OC)OCO4)c(=O)c2cc1OC
inhibition (Mus musculus): inactive

COc1ccc2c(c1)O[C@@H]1COc3cc4c(cc3[C@@]1(O)C2=O)OCO4
inhibition (Mus musculus): inactive
